# Results: ChEMBL document CHEMBL1177786, “Synthesis of novel beta-carbolines with efficient DNA-binding capacity and potent cytotoxicity” (Bioorg Med Chem Lett, 2010)
# Counter-ions that a name gives are not always drawn. Active and inactive are the calls of the source. The rule behind the calls is not given here.
# Tests used:
# [1] = system: Calf thymus DNA; test: Binding affinity to calf thymus DNA at pH 7.4 by UV-vis spectroscopy; type: nucleic-acid assay; details: Bos taurus
# In short: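 UV absorption spectra recorded in PE buffer (1 mM Na₂HPO₄, 0.1 mM EDTA, pH 7.4) with CT-DNA increasing from 0.0 to 0.2 mM. Quartz cells with 10 mm path, room temperature.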
# [2] = system: HT-29; test: Cytotoxicity against human HT-29 cells by MTT assay; type: functional, cell-based
# In short: (§1)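 MTT assay in human tumour lines. IC50 is the compound concentration giving a 50% drop in optical density relative to untreated cells. Values are means of three independent determinations.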
# [3] = system: HepG2; test: Cytotoxicity against human HepG2 cells by MTT assay; type: functional, cell-based; in short: as §1
# [4] = system: CWR22R; test: Cytotoxicity against human 22Rv1 cells by MTT assay; type: functional, cell-based; in short: as §1
# [5] = system: 769-P; test: Cytotoxicity against human 769-P cells by MTT assay; type: functional, cell-based; in short: as §1
# [6] = system: Calf thymus DNA; test: Binding affinity to calf thymus DNA assessed as change in melting temperature at drug/DNA ratio 0.2 at pH 7.4; type: nucleic-acid assay; details: Bos taurus
# In short: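 Thermal denaturation of calf thymus DNA in PE buffer (1 mM Na₂HPO₄, 0.1 mM EDTA, pH 7.4), drug/DNA ratio 0.2; ΔTm taken as Tm of drug–DNA complex minus Tm of DNA alone.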
# [7] = system: 786-0; test: Cytotoxicity against human 786-0 cells by MTT assay; type: functional, cell-based; in short: as §1
# [8] = system: KB; test: Cytotoxicity against human KB cells by MTT assay; type: functional, cell-based; in short: as §1
# [9] = system: MCF7; test: Cytotoxicity against human MCF7 cells by MTT assay; type: functional, cell-based; in short: as §1
# [10] = system: Calf thymus DNA; test: Binding affinity to calf thymus DNA assessed as fluorescence quenching at 10 uM by spectrofluorimeter analysis; type: nucleic-acid assay; details: Bos taurus
# In short: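 Compound held fixed at […] in PE buffer (1 mM Na₂HPO₄, 0.1 mM EDTA, pH 7.4), titrated with CT-DNA. Fluorescence quenching recorded on a spectrofluorometer, excitation 372 nm.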
# [11] = Cytotoxicity against human BCG823 cells by MTT assay; type: functional, cell-based; in short: as §1
# [12] = system: A-375; test: Cytotoxicity against human A375 cells by MTT assay; type: functional, cell-based; in short: as §1
# [13] = system: OS-RC-2; test: Cytotoxicity against human OS-RC2 cells by MTT assay; type: functional, cell-based; in short: as §1
Structure (SMILES),Activity [1],IC50 [2] [µM],IC50 [3] [µM],IC50 [4] [µM],IC50 [5] [µM],ΔTm [6] [°C],IC50 [7] [µM],IC50 [8] [µM],IC50 [9] [µM],Activity [10],IC50 [11] [µM],IC50 [12] [µM],IC50 [13] [µM]
CCN(CC)CCCNCc1cc2c(cn1)[nH]c1ccccc12,Active,> 100,93.7,> 100,75.3,12.6,> 100,> 100,> 100,Active,> 100,> 100,67.4
CCCCn1c2ccccc2c2cc(CNCCN(CC)CC)ncc21,–,7.8,10.1,25.7,7.4,–,37.6,13.7,92.8,–,20.2,75.9,> 100
CCN(CC)CCCCNCc1cc2c3ccccc3n(Cc3ccc(F)cc3)c2cn1,–,10.1,2.5,9.6,2.9,–,5.8,6.5,20.2,–,9.4,6.5,31.7
CCN(CC)CCCNCc1cc2c3ccccc3n(Cc3cccc(Cl)c3)c2cn1,–,9.3,11.7,8.4,14.3,–,13,7.8,17.4,–,8.1,14.7,8
CCN(CC)CCNCc1cc2c3ccccc3n(C)c2cn1,–,41.1,> 100,> 100,> 100,–,> 100,> 100,> 100,–,75.7,> 100,> 100
CCN(CC)CCCCNCc1cc2c3ccccc3n(CCCc3ccccc3)c2cn1,–,6.4,3.4,7.6,10.9,–,9.2,6.1,9.1,–,8.8,5.8,27.7
CCN(CC)CCNCc1cc2c3ccccc3n(Cc3cccc(Cl)c3)c2cn1,–,19.7,17.7,58.5,19.3,–,47.6,21.6,42.2,–,37.9,22.7,52.3
CCN(CC)CCCCNCc1cc2c3ccccc3n(C)c2cn1,–,33.1,> 100,> 100,> 100,–,> 100,70.6,> 100,–,> 100,> 100,> 100
CCN(CC)CCCCNCc1cc2c3ccccc3n(Cc3cccc(Cl)c3)c2cn1,–,12.2,10.8,8.6,8.2,–,19.4,4.2,19.8,–,9.8,12.6,6.7
CCN(CC)CCCNCc1cc2c3ccccc3n(CCCc3ccccc3)c2cn1,Active,2.6,3.8,7.7,5.1,18.8,8.3,4.8,13.8,Active,7.4,8.9,13.1
CCN(CC)CCCCNCc1cc2c3ccccc3n(Cc3ccccc3)c2cn1,–,27,3,8.9,31,–,6.2,8.2,13.4,–,29.3,16.2,55
CCN(CC)CCNCc1cc2c3ccccc3n(CCCc3ccccc3)c2cn1,–,4.2,7.2,8.2,7.3,–,11.2,9.7,27.7,–,14.2,5.9,43.9
CCN(CC)CCCNCc1cc2c3ccccc3n(Cc3ccccc3)c2cn1,–,3.7,4.4,7.3,1.5,15.6,6.4,4.9,32.5,–,2.8,17.5,14.5
CCCCn1c2ccccc2c2cc(CNCCCCN(CC)CC)ncc21,–,27.4,8,13.5,8,–,14.1,10.2,23.4,–,23.4,15.2,71.7
COc1cccc2c1C(=O)c1c(O)c3c(c(O)c1C2=O)C[C@@](O)(C(=O)CO)C[C@@H]3O[C@H]1C[C@H](N)[C@H](O)[C@H](C)O1 [DOXORUBICIN HYDROCHLORIDE],–,4.2,1,< 1,11.5,–,3.1,0.6,–,–,< 1,17.2,< 1
CCN(CC)CCNCc1cc2c3ccccc3n(Cc3ccc(F)cc3)c2cn1,–,36.2,9.1,9,8.8,–,13.1,37.1,43.6,–,10.9,35,93.6
CC(=O)O[C@H]1C(=O)[C@@]2(C)[C@H]([C@H](OC(=O)c3ccccc3)[C@]3(O)C[C@H](OC(=O)[C@H](O)[C@@H](NC(=O)c4ccccc4)c4ccccc4)C(C)=C1C3(C)C)[C@]1(OC(C)=O)CO[C@@H]1C[C@@H]2O [PACLITAXEL],–,0.38,< 0.08,0.08,–,–,< 0.08,0.08,1.3,–,1.5,–,< 0.08
CCN(CC)CCCNCc1cc2c3ccccc3n(Cc3ccc(F)cc3)c2cn1,–,10.2,8,3.6,8.5,–,6.1,33.1,31.8,–,2.6,13.7,13.6
CCCCn1c2ccccc2c2cc(CNCCCN(CC)CC)ncc21,–,2.6,4.6,8.8,2.2,20.6,19.5,6.2,64.2,–,5.9,44.2,35.7
CCN(CC)CCNCc1cc2c3ccccc3n(Cc3ccccc3)c2cn1,–,5.2,13.1,15.9,2,–,14.4,8.2,68.1,–,9.7,39.1,> 100
CCN(CC)CCCNCc1cc2c3ccccc3n(C)c2cn1,–,35.7,96.1,> 100,> 100,24.5,87.6,59.7,> 100,–,> 100,> 100,> 100
